Results from ChEMBL document CHEMBL1145773, “Design, synthesis, SAR, and molecular modeling studies of acylthiocarbamates: a novel series of potent non-nucleoside HIV-1 reverse transcriptase inhibitors structurally related to phenethylthiazolylthiourea derivatives” (J Med Chem, 2003).

Legend:
MT-4 (Homo sapiens) = assay: Concentration required to reduce the viability of mock-infected MT-4 cells by 50% was determined by MTT method; details: MT4
MT4 = assay: Selectivity index which is the ratio of CC50 and EC50 was determined; assay type: functional, Homo sapiens
In short: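 MT-4 cells (1 × 10^4/well) were seeded with or without serial compound dilutions, then infected with HIV-1 IIIB at enough CCID50 for complete cytopathogenicity by day 4. Cultures were incubated at 37 °C and viability was read by MTT. […] Cytotoxicity was run in parallel on mock-infected cells, and SI = CC50/EC50. Data are means of three separate experiments.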

[1] = system: Human immunodeficiency virus 1; assay: Anti HIV-1 activity of selected N-acylthiocarbamates against Y181C resistant mutant; assay type: functional, organism-based
In short: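 Acutely infected MT-4 cells (1 × 10⁴ cells/well) incubated at 37 °C with serial compound dilutions (DMSO stock, diluted in medium) and Y181C mutant virus (NIH N119; titer 1.3 × 10⁶ CCID₅₀/mL) dosed to cause full cytopathogenicity by day 4. Viability read by MTT; EC₅₀ = concentration giving 50% protection from virus-induced cytopathogenicity.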

[2] = system: Human immunodeficiency virus 1; assay: Concentration required to reduce the amount of p24 by 90% in HIV-1 infected C8166 cultures; assay type: functional, organism-based; details: Human immunodeficiency virus 1, C8166
In short: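 C8166 cells (1 × 10^4/well) were infected with wt HIV-1 in the presence of graded compound concentrations, with DMSO stocks diluted in culture medium. After incubation at 37 °C, p24 antigen was measured by immunoenzymatic kit. EC90 is the concentration lowering p24 by 90%.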

[3] = target: Human immunodeficiency virus type 1 reverse transcriptase (Human immunodeficiency virus 1, UniProt Q72547); assay: Activity of selected HIV-1 N-acylthiocarbamates in enzyme assay against Virion-Associated reverse transcriptase
In short: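 Virion-associated RT from stock virus disrupted with 0.5% NP-40. Incubation 60 min at 37 °C, then acid-insoluble radioactivity counted on glass fiber filters.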

Row | Compound | CC50 (MT-4 (Homo sapiens)) | SI (MT4) | EC50 [1] | EC90 [2] | IC50 [3]
1 | O=C(c1ccc(Cl)cc1Cl)N(C(=S)OCCOc1ccccc1)c1ccccc1 | 43 µM | 3.7 |  |  | 
2 | Cc1ccccc1N(C(=O)c1cccs1)C(=S)OCCN1C(=O)c2ccccc2C1=O | > 100 µM | >9 |  |  | 
3 | O=C(c1ccccc1)N(C(=S)OCCOc1ccccc1)c1ccc(F)cc1 | 70.7 µM | 17.6 |  |  | 
4 | O=C(c1ccc(Cl)cc1)N(C(=S)OCCOc1ccccc1)c1ccccc1 | 133 µM | 12.9 |  |  | 
5 | O=C(c1ccccc1)N(C(=S)OCCOc1ccccc1)C1CCCCC1 | > 200 µM |  |  |  | 
6 | Cc1ccc(N(C(=O)c2cccs2)C(=S)OCCN2C(=O)c3ccccc3C2=O)cc1 | > 100 µM | >250 |  |  | 
7 | O=C(c1ccc(Cl)cc1)N(C(=S)OCCc1ccccc1)c1ccccc1 | 43 µM | 10.7 |  |  | 
8 | COc1cc(C(=O)N(C(=S)OCCOc2ccccc2)c2ccccc2)cc(OC)c1OC | > 200 µM | >20.8 |  |  | 
9 | O=C1c2ccccc2C(=O)N1CCOC(=S)N(C(=O)c1ccccc1)c1ccc(Br)cc1 | > 200 µM | >5714 |  |  | 
10 | O=C1c2ccccc2C(=O)N1CCOC(=S)N(C(=O)c1ccco1)c1ccc([N+](=O)[O-])cc1 | 18 µM | 2250 | 14 µM | 5 nM | 
11 | O=C(c1ccccc1)N(C(=S)OCCc1ccccc1)c1ccccc1 | 91 µM | 22 |  |  | 
12 | O=C(c1ccco1)N(C(=S)OCc1ccccc1)c1ccccc1 |  | 1.9 |  |  | 
13 | O=C1c2ccccc2C(=O)N1CCOC(=S)N(C(=O)c1cccs1)c1ccc(F)cc1 | > 100 µM | >1000 |  |  | 
14 | Cc1ccc(C(=O)N(C(=S)OCCOc2ccccc2)c2ccccc2)cc1 | > 200 µM | >20.2 |  |  | 
15 | O=C(/C=C/c1ccccc1)N(C(=S)OCCOc1ccccc1)c1ccccc1 | 66.6 µM | 8.65 |  |  | 
16 | CCOc1ccc(N(C(=O)c2ccc(Cl)nc2)C(=S)OCCN2C(=O)c3ccccc3C2=O)cc1 |  | >200 |  |  | 
17 | O=C(c1cc(Cl)cc(Cl)c1)N(C(=S)OCCOc1ccccc1)c1ccccc1 | 43 µM | 4.8 |  |  | 
18 | O=C(c1ccco1)N(C(=S)OCCc1ccccc1)c1ccccc1 | 102 µM | 24 |  |  | 
19 | O=C(/C=C/c1ccccc1)N(C(=S)OCCc1ccccc1)c1ccccc1 | 40.4 µM | 9 |  |  | 
20 | COc1ccccc1N(C(=O)c1cccs1)C(=S)OCCN1C(=O)c2ccccc2C1=O | > 100 µM | >9 |  |  | 

Row | Compound | CC50 (MT-4 (Homo sapiens)) | SI (MT4) | EC50 [1] | EC90 [2] | IC50 [3]
21 | O=C1c2ccccc2C(=O)N1CCOC(=S)N(C(=O)c1cccs1)c1cccc(Br)c1 | 53 µM | 44 |  |  | 
22 | O=C1c2ccccc2C(=O)N1CCOC(=S)N(C(=O)c1cccs1)c1ccc([N+](=O)[O-])cc1 | 168 µM | 16800 | 58 µM |  | 
23 | O=C1c2ccccc2C(=O)N1CCOC(=S)N(C(=O)c1cccs1)c1ccc(I)cc1 | 18 µM | 1800 |  |  | 
24 | O=C(c1ccccc1)N(C(=S)OCc1ccco1)c1ccccc1 | 38.3 µM |  |  |  | 
25 | O=C1c2ccccc2C(=O)N1CCOC(=S)N(C(=O)c1ccccc1)c1ccc(Cl)cc1 | > 200 µM | >2000 | > 100 µM | 130 nM | 
26 | O=C1c2ccccc2C(=O)N1CCOC(=S)N(C(=O)c1cccs1)c1cccc([N+](=O)[O-])c1 | 100 µM | 263 |  |  | 
27 | O=C1c2ccccc2C(=O)N1CCOC(=S)N(C(=O)c1ccccc1)c1ccccc1 | > 200 µM | >500 | > 100 µM | 800 nM | 
28 | CC(COc1ccccc1)OC(=S)N(C(=O)Oc1ccccc1)c1ccccc1 (stereo unspecified) | > 200 µM |  |  |  | 
29 | CC(COc1ccccc1)OC(=S)N(C(=O)c1cccs1)c1cccc(Cl)c1 (stereo unspecified) | > 100 µM | >9 |  |  | 
30 | CC(COc1ccccc1)OC(=S)N(C(=O)c1cccs1)c1ccc(Cl)cc1 (stereo unspecified) | > 100 µM | >9 |  |  | 
31 | O=C(COc1ccccc1)N(C(=S)OCCOc1ccccc1)c1ccccc1 | 103 µM | 17.1 |  |  | 
32 | CC(COc1ccccc1)OC(=S)N(C(=O)c1cccc([N+](=O)[O-])c1)c1ccccc1 (stereo unspecified) | > 200 µM | >55.5 |  |  | 
33 | CCCOC(=O)N(C(=S)OC(C)COc1ccccc1)c1ccccc1 (stereo unspecified) | > 200 µM | >1.5 |  |  | 
34 | O=C(c1cccs1)N(C(=S)OCCOc1ccccc1)c1ccccc1 | 125 µM | 14.5 |  |  | 
35 | O=C(c1ccco1)N(C(=S)OCCOc1ccccc1)c1ccccc1 | 82 µM | 9.7 |  |  | 
36 | O=C1c2ccccc2C(=O)N1CCOC(=S)N(C(=O)c1cccs1)c1cccc(Cl)c1 | > 100 µM | >17 |  |  | 
37 | CCN(CC)c1ccc(N(C(=O)c2cccs2)C(=S)OCCN2C(=O)c3ccccc3C2=O)cc1 | > 100 µM | 9 |  |  | 
38 | Cc1cccc(N(C(=O)c2cccs2)C(=S)OCCN2C(=O)c3ccccc3C2=O)c1 | > 100 µM | >10 |  |  | 
39 | CC(COc1ccccc1)OC(=S)N(C(=O)c1cccs1)c1ccccc1 (stereo unspecified) | > 200 µM | >100 |  |  | 
40 | CCc1ccc(N(C(=O)c2ccco2)C(=S)OCCN2C(=O)c3ccccc3C2=O)cc1 | > 100 µM | >3333 |  |  | 

Row | Compound | CC50 (MT-4 (Homo sapiens)) | SI (MT4) | EC50 [1] | EC90 [2] | IC50 [3]
41 | CC(COc1ccccc1)OC(=S)N(C(=O)c1ccco1)c1ccccc1 (stereo unspecified) | 51.5 µM | 39.6 |  |  | 
42 | O=C1c2ccccc2C(=O)N1CCOC(=S)N(C(=O)c1cccs1)c1ccc(Cl)cc1 | > 200 µM | >25000 | 1 µM | 8 nM | 2500 nM
43 | CC(COc1ccccc1)OC(=S)N(C(=O)c1ccccc1)c1ccccc1 (stereo unspecified) | > 200 µM | >153.8 |  |  | 
44 | O=C1c2ccccc2C(=O)N1CCOC(=S)N(C(=O)c1cccs1)c1ccccc1Cl | > 100 µM | 9 |  |  | 
45 | CCCCOC(=O)N(C(=S)OC(C)COc1ccccc1)c1ccccc1 (stereo unspecified) | > 200 µM | >4 |  |  | 
46 | O=C1c2ccccc2C(=O)N1CCOC(=S)N(C(=O)c1cccs1)c1cccc(F)c1 | > 100 µM | >9 |  |  | 
47 | O=C(c1ccccc1)N(C(=S)OCCSc1ccccc1)c1ccccc1 | 44 µM |  |  |  | 
48 | COc1cccc(N(C(=O)c2cccs2)C(=S)OCCN2C(=O)c3ccccc3C2=O)c1 | > 100 µM | >28 |  |  | 
49 | O=C1c2ccccc2C(=O)N1CCOC(=S)N(C(=O)c1cccs1)c1cccc(C(F)(F)F)c1 | > 100 µM | >9 |  |  | 
50 | CCc1ccccc1N(C(=O)c1cccs1)C(=S)OCCN1C(=O)c2ccccc2C1=O | > 100 µM | >9 |  |  | 
51 | O=C1c2ccccc2C(=O)N1CCOC(=S)N(C(=O)c1ccc(Cl)cc1)c1ccc(Cl)cc1 | > 100 µM | >4000 | 11.6 µM | 20 nM | 
52 | CC(COc1ccccc1)OC(=S)N(C(=O)c1cccs1)c1ccc([N+](=O)[O-])cc1 (stereo unspecified) | 63 µM | 10.5 |  |  | 
53 | CC(=O)Oc1ccccc1C(=O)N(C(=S)OCCOc1ccccc1)c1ccccc1 | > 200 µM | >21 |  |  | 
54 | O=C(c1ccc(Cl)c([N+](=O)[O-])c1)N(C(=S)OCCOc1ccccc1)c1ccccc1 | 80 µM | 10.5 |  |  | 
55 | O=C1c2ccccc2C(=O)N1CCOC(=S)N(C(=O)c1ccco1)c1ccc(Cl)cc1 | 41 µM | 5857 | 1.7 µM | 5 nM | 2300 nM
56 | CC(=O)c1cccc(N(C(=O)c2cccs2)C(=S)OCCN2C(=O)c3ccccc3C2=O)c1 | > 100 µM | >17 |  |  | 
57 | CC(COc1ccccc1)OC(=S)N(C(=O)c1cccc2ccccc12)c1ccccc1 (stereo unspecified) |  | >33.3 |  |  | 
58 | CC(COc1ccccc1)OC(=S)N(C(=O)COc1ccccc1)c1ccccc1 (stereo unspecified) | 122 µM | 87.4 |  |  | 
59 | O=C(c1ccccc1)N(C(=S)OCCOc1ccccc1)c1ccccc1 | 122 µM | 15.2 |  |  | 
60 | S=C(NCCc1ccccn1)Nc1ccc(Br)cn1 [TROVIRDINE] | 60 µM | 3000 | 1.2 µM | 15 nM | 4200 nM
